Test results published in paper PMC3319382 (Bioorganic & medicinal chemistry, 2011).
Entries after “also recorded” stand apart in the source; their conditions may differ.

Columns and labels:
yeast Rce1p [1] = biological target: T1, yeast Rce1p (Saccharomyces cerevisiae, UniProt Q03530); details: ref [12], [13]; cited from earlier work
T1 sequence (Q03530 1-315): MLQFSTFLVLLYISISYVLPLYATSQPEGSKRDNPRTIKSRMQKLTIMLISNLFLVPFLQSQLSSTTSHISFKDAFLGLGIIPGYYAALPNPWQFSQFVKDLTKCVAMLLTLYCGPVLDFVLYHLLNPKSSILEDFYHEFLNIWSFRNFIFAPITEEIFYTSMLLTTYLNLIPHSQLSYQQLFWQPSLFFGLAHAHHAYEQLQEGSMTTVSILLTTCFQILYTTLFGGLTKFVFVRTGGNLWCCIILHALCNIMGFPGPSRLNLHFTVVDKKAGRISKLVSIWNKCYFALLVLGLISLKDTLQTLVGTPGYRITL

[2] = biological target: Ras Converting Enzyme 1 (Rce1p), HA-epitope tagged, yeast (S. cerevisiae) (UniProt Q03530); assay: cross-linking
yeast Rce1p [3] = biological target: T1, yeast Rce1p; assay: fluorescence-based CAAX proteolysis kinetic assay; format: biochemical
In short: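 Enzyme source was carbonate-washed membranes from S. cerevisiae overexpressing yeast Rce1p as sole CAAX protease, diluted in 100 mM Hepes pH 7.5, 5 mM MgCl2 and preincubated 10 min at 30 °C. The final mix held 0.25 mg/mL membrane protein and a 10-point substrate series (0–45 or 0–50 μM) in triplicate wells. Read at 340/420 nm every 30–60 s for 1 h at 30 °C. Product was quantified against trypsin-cleaved standard curves.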

Question: For `c1cnc2c(c1)ccc1cccnc12` [1,10-phenanthroline], which “inhibition of yeast Rce1p” value (yeast Rce1p [1]) is on record?
Answer: inhibited

Question: Which percent labeling of Rce1p by 14 (15 μM) left with 50 μM 2 [2] does the source give for “Peptide 2, Abz-KSKTKC(farnesyl)K(Dnp)IM, internally quenched fluorogenic farnesylated substrate based on the K-Ras4b C-terminal sequence” here?
Answer: 84%

Question: And the percent labeling of Rce1p by 14 (15 μM) left with 100 μM 2 [2]?
Answer: 7%

Question: For `[Zn]` [zinc], which “inhibition of yeast Rce1p” value (yeast Rce1p [1]) is on record?
Answer: inhibited

Question: For “Peptide 9, Biotin-K(Dde)KSKTKC(C10BP)K(Dnp)IM”, which fold labeling efficiency against probe 8 (fold less than 8) [2] is on record?
Answer: 4

Question: Which “h (Hill coefficient)” value (yeast Rce1p [3]; Rce1p-enriched membranes 0.25 mg/mL, pH 7.5, 30 °C, Hill Equation fit, n=5) does the source give for Abz-KSKTKC(C10BP)K(Dnp)IM [Peptide 6] here?
Answer: 1.8

Question: And the Vmax/KM (yeast Rce1p [3]; Rce1p-enriched membranes 0.25 mg/mL, pH 7.5, 30 °C, n=5)?
Answer: 8.9×10^−5 L/min/mg protein

Question: And the “efficiency (Vmax/KM) of Rce1p processing, fold lower than 2” value (yeast Rce1p [3]; compared with 2)?
Answer: 10 -fold

Question: What about the “maximal processing rate (Vmax), fold less than 2” value (yeast Rce1p [3]; compared with 2) of the same compound?
Answer: approximately 7 -fold

Question: And the “efficiency (Vmax/KM) of Rce1p processing compared with 4” value (yeast Rce1p [3]; compared with 4)?
Answer: approximately double that of 4; also recorded: increased approximately two-fold

Question: What about the “maximal processing rate (Vmax), fold greater than 4” value (yeast Rce1p [3]; compared with 4) of the same compound?
Answer: 9 -fold

Question: What about the “Rce1p substrate” value (yeast Rce1p [3]; fluorescence-based kinetic evaluation) of the same compound?
Answer: could serve as a substrate for Rce1p

Question: And the “binding affinity, fold less than that of 4” value (yeast Rce1p [3]; from KM, compared with 4)?
Answer: 4 -fold
